Data reported in ChEMBL document CHEMBL4364345, “Synthesis and evaluation of 1,3,4-oxadiazole derivatives for development as broad-spectrum antibiotics” (Bioorg Med Chem, 2019).

How the values were obtained:
[1] = system: Enterococcus faecium; experiment: Antimicrobial activity against Enterococcus faecium AUS0004 at 10 ug/disk incubated for 20 +/- 4 hrs by agar disk diffusion method; format: functional; conditions: read-out: DIZ
[2] = system: Listeria monocytogenes; experiment: Antimicrobial activity against Listeria monocytogenes clinical isolate at 200 ug/disk incubated for 20 +/- 4 hrs by agar disk diffusion method; format: functional; conditions: read-out: DIZ
[3] = system: Enterococcus faecalis; experiment: Antimicrobial activity against Enterococcus faecalis ATCC 29212 at 300 ug/disk incubated for 20 +/- 4 hrs by agar disk diffusion method; format: functional; conditions: read-out: DIZ
[4] = system: Enterococcus faecium; experiment: Antimicrobial activity against Enterococcus faecium AUS0004 at 300 ug/disk incubated for 20 +/- 4 hrs by agar disk diffusion method; format: functional; conditions: read-out: DIZ
[5] = system: Enterococcus faecium; experiment: Antimicrobial activity against Enterococcus faecium AUS0004 at 2 ug/disk incubated for 20 +/- 4 hrs by agar disk diffusion method; format: functional; conditions: read-out: DIZ
[6] = system: Enterococcus faecalis; experiment: Antimicrobial activity against Enterococcus faecalis ATCC 29212 at 5 ug/disk incubated for 20 +/- 4 hrs by agar disk diffusion method; format: functional; conditions: read-out: DIZ
[7] = system: Enterococcus faecium; experiment: Antimicrobial activity against Enterococcus faecium AUS0004 at 5 ug/disk incubated for 20 +/- 4 hrs by agar disk diffusion method; format: functional; conditions: read-out: DIZ
[8] = system: Klebsiella pneumoniae; experiment: Antimicrobial activity against Klebsiella pneumoniae clinical isolate at 50 ug/disk incubated for 20 +/- 4 hrs by agar disk diffusion method; format: functional; conditions: read-out: DIZ
Summary of the method: (§1)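 Agar disk diffusion on Mueller-Hinton agar swab-seeded from a 0.5 McFarland inoculum (about 10^8 CFU/ml). Cellulose discs got 50 μg compound (10 μl of 5 g/L in DMSO); a 10 μL DMSO disc was the control. Incubated aerobically at 35 ± 2 °C for 20 ± 4 h, then growth-inhibition diameters measured.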

[9] = system: Pseudomonas aeruginosa; experiment: Antimicrobial activity against Pseudomonas aeruginosa clinical isolate at 50 ug/disk incubated for 20 +/- 4 hrs by agar disk diffusion method; format: functional; conditions: read-out: DIZ; summary of the method: as §1
[10] = system: Escherichia coli; experiment: Antimicrobial activity against Escherichia coli clinical isolate at 50 ug/disk incubated for 20 +/- 4 hrs by agar disk diffusion method; format: functional; conditions: read-out: DIZ; summary of the method: as §1
[11] = system: Listeria monocytogenes; experiment: Antimicrobial activity against Listeria monocytogenes clinical isolate at 50 ug/disk incubated for 20 +/- 4 hrs by agar disk diffusion method; format: functional; conditions: read-out: DIZ
Summary of the method: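 Disk diffusion on MH agar with 5% horse blood, seeded by swab from a 0.5 McFarland suspension. Discs held 50 μg compound from a 5 g/L DMSO solution, with a DMSO-only control disc. Aerobic incubation at 35 ± 2 °C for 20 ± 4 h; inhibition zone diameter read.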

[12] = system: Staphylococcus aureus; experiment: Antimicrobial activity against Staphylococcus aureus ATCC 29213 at 50 ug/disk incubated for 20 +/- 4 hrs by agar disk diffusion method; format: functional; conditions: read-out: DIZ; summary of the method: as §1
[13] = system: Enterococcus faecalis; experiment: Antimicrobial activity against Enterococcus faecalis ATCC 29212 at 50 ug/disk incubated for 20 +/- 4 hrs by agar disk diffusion method; format: functional; conditions: read-out: DIZ; summary of the method: as §1
[14] = system: Enterobacter cloacae; experiment: Antimicrobial activity against Enterobacter cloacae clinical isolate at 50 ug/disk incubated for 20 +/- 4 hrs by agar disk diffusion method; format: functional; conditions: read-out: DIZ; summary of the method: as §1
[15] = system: Streptococcus pyogenes; experiment: Antimicrobial activity against Streptococcus pyogenes clinical isolate at 50 ug/disk incubated for 20 +/- 4 hrs by agar disk diffusion method; format: functional; conditions: read-out: DIZ
Summary of the method: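 Plates of MH + 5% horse blood were swabbed with a 0.5 McFarland inoculum and received discs with 50 μg compound (from 5 g/L in DMSO) plus a 10 μL DMSO control disc. Incubation at 35 ± 2 °C aerobically with 5% CO2 for 20 ± 4 h, then zone diameters measured.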

[16] = system: Kocuria rhizophila; experiment: Antimicrobial activity against Kocuria rhizophila clinical isolate at 50 ug/disk incubated for 20 +/- 4 hrs by agar disk diffusion method; format: functional; conditions: read-out: DIZ; summary of the method: as §1
[17] = system: Enterococcus faecium; experiment: Antimicrobial activity against Enterococcus faecium AUS0004 at 50 ug/disk incubated for 20 +/- 4 hrs by agar disk diffusion method; format: functional; conditions: read-out: DIZ; summary of the method: as §1
[18] = system: Bacteroides fragilis; experiment: Antimicrobial activity against Bacteroides fragilis ATCC 25285 at 50 ug/disk incubated for 20 +/- 4 hrs by agar disk diffusion method; format: functional; conditions: read-out: DIZ
Summary of the method: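 Anaerobic disk diffusion: MH agar + 5% horse blood seeded from a 0.5 McFarland swab, with discs of 50 μg compound (10 μl of 5 g/L DMSO solution) and a DMSO control disc. Kept at 35 ± 2 °C under anaerobic conditions for 20 ± 4 h; inhibition diameters recorded.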

[19] = system: Bacillus subtilis; experiment: Antimicrobial activity against Bacillus subtilis clinical isolate at 50 ug/disk incubated for 20 +/- 4 hrs by agar disk diffusion method; format: functional; conditions: read-out: DIZ; summary of the method: as §1
[20] = system: Acinetobacter baumannii; experiment: Antimicrobial activity against Acinetobacter baumannii clinical isolate at 50 ug/disk incubated for 20 +/- 4 hrs by agar disk diffusion method; format: functional; conditions: read-out: DIZ; summary of the method: as §1
[21] = system: Enterococcus faecium; experiment: Antimicrobial activity against Enterococcus faecium HM1070 at 50 ug/disk incubated for 20 +/- 4 hrs by agar disk diffusion method; format: functional; conditions: read-out: DIZ; summary of the method: as §1
[22] = system: Clostridium perfringens; experiment: Antimicrobial activity against Clostridium perfringens clinical isolate at 50 ug/disk incubated for 20 +/- 4 hrs by agar disk diffusion method; format: functional; conditions: read-out: DIZ
Summary of the method: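 Agar disk diffusion on MH agar with 5% horse blood (MHF), surface-seeded by swab from a 0.5 McFarland inoculum (about 10^8 CFU/ml). Cellulose discs received 10 μl of a 5 g/L DMSO solution (50 μg). A DMSO-only disc served as control. Anaerobic incubation at 35 ± 2 °C for 20 ± 4 h; growth-inhibition diameter measured in mm.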

[23] = system: Escherichia coli; experiment: Antimicrobial activity against Escherichia coli ATCC 25922 at 50 ug/disk incubated for 20 +/- 4 hrs by agar disk diffusion method; format: functional; conditions: read-out: DIZ; summary of the method: as §1
[24] = system: Listeria monocytogenes; experiment: Antimicrobial activity against Listeria monocytogenes clinical isolate at 5 ug/disk incubated for 20 +/- 4 hrs by agar disk diffusion method; format: functional; conditions: read-out: DIZ
[25] = system: Enterococcus faecium; experiment: Antimicrobial activity against Enterococcus faecium AUS0004 at 30 ug/disk incubated for 20 +/- 4 hrs by agar disk diffusion method; format: functional, organism-based
[26] = system: Enterococcus faecalis; experiment: Antimicrobial activity against Enterococcus faecalis ATCC 29212 at 30 ug/disk incubated for 20 +/- 4 hrs by agar disk diffusion method; format: functional, organism-based
[27] = system: Listeria monocytogenes; experiment: Antimicrobial activity against Listeria monocytogenes clinical isolate at 30 ug/disk incubated for 20 +/- 4 hrs by agar disk diffusion method; format: functional; conditions: read-out: DIZ
[28] = system: Enterococcus faecium; experiment: Antimicrobial activity against Enterococcus faecium AUS0004 at 15 ug/disk incubated for 20 +/- 4 hrs by agar disk diffusion method; format: functional; conditions: read-out: DIZ
[29] = system: Enterococcus faecalis; experiment: Antimicrobial activity against Enterococcus faecalis ATCC 29212 at 15 ug/disk incubated for 20 +/- 4 hrs by agar disk diffusion method; format: functional; conditions: read-out: DIZ

C[C@@H](O)[C@H]1C(=O)N2C(C(=O)O)=C(SCCNC=N)C[C@H]12 [IMIPENEM ANHYDROUS]
zone of inhibition at 10 µg/disc [1]: 6 mm

C[C@@H]1O[C@@H]1P(=O)(O)O [FOSFOMYCIN]
zone of inhibition at 200 µg/disc [2]: 6 mm

CN[C@@H]1[C@H](O[C@H]2[C@H](O[C@H]3[C@H](O)[C@@H](O)[C@H](N=C(N)N)[C@@H](O)[C@@H]3N=C(N)N)O[C@@H](C)[C@]2(O)C=O)O[C@@H](CO)[C@H](O)[C@H]1O [STREPTOMYCIN]
zone of inhibition at 300 µg/disc [3]: 16 mm
zone of inhibition at 300 µg/disc [4]: 22 mm

CC1(C)S[C@@H]2[C@H](NC(=O)[C@H](N)c3ccccc3)C(=O)N2[C@H]1C(=O)O [AMPICILLIN]
zone of inhibition at 2 µg/disc [5]: 6 mm

CO[C@H]1/C=C/O[C@@]2(C)Oc3c(C)c(O)c4c(O)c(c(/C=N/N5CCN(C)CC5)c(O)c4c3C2=O)NC(=O)/C(C)=C\C=C\[C@H](C)[C@H](O)[C@@H](C)[C@@H](O)[C@@H](C)[C@H](OC(C)=O)[C@@H]1C [RIFAMPIN]
zone of inhibition at 5 µg/disc [6]: 21 mm
zone of inhibition at 5 µg/disc [7]: 9 mm

O=C(Nc1nnc(-c2ccc(C(F)(F)F)cc2)o1)c1ccc(Cl)cc1
zone of inhibition at 50 µg/disc [8]: 6 mm
zone of inhibition at 50 µg/disc [9]: 6 mm
zone of inhibition at 50 µg/disc [10]: 6 mm
zone of inhibition at 50 µg/disc [11]: 16 mm
zone of inhibition at 50 µg/disc [12]: 9 mm
zone of inhibition at 50 µg/disc [13]: 10 mm
zone of inhibition at 50 µg/disc [14]: 6 mm
zone of inhibition at 50 µg/disc [15]: 6 mm
zone of inhibition at 50 µg/disc [16]: 14 mm
zone of inhibition at 50 µg/disc [17]: 9 mm
zone of inhibition at 50 µg/disc [18]: 9 mm
zone of inhibition at 50 µg/disc [19]: 13 mm
zone of inhibition at 50 µg/disc [20]: 6 mm
zone of inhibition at 50 µg/disc [21]: 11 mm
zone of inhibition at 50 µg/disc [22]: 6 mm
zone of inhibition at 50 µg/disc [23]: 6 mm

CC1COc2c(N3CCN(C)CC3)c(F)cc3c(=O)c(C(=O)O)cn1c23 (centres undefined) [OFLOXACIN]
zone of inhibition at 5 µg/disc [24]: 21 mm

GENTAMICIN
inhibition zone (IZ) [25]: 17 mm
inhibition zone (IZ) [26]: 14 mm

CO[C@@]1(NC(=O)[C@H](C(=O)O)c2ccc(O)cc2)C(=O)N2C(C(=O)O)=C(CSc3nnnn3C)CO[C@@H]21
zone of inhibition at 30 µg/disc [27]: 15 mm

CC[C@H]1OC(=O)[C@H](C)[C@@H](O[C@H]2C[C@@](C)(OC)[C@@H](O)[C@H](C)O2)[C@H](C)[C@@H](O[C@@H]2O[C@H](C)C[C@H](N(C)C)[C@H]2O)[C@](C)(O)C[C@@H](C)C(=O)[C@H](C)[C@@H](O)[C@]1(C)O [ERYTHROMYCIN]
zone of inhibition at 15 µg/disc [28]: 6 mm
zone of inhibition at 15 µg/disc [29]: 20 mm
